The source made the active and inactive calls. The calls are words filed in the database; no cut-off is given here.
Legend:
[1] = tested on: Trypanosoma cruzi; test: Antitrypanosomal activity against Trypanosoma cruzi Arequipa trypomastigotes infected in BALB/c mouse assessed as parasitemia re-activation level measured during chronic phase ( day 90 post infection) at 100 mg/kg, po dosed on alternating days (7 to 15 days post infection) relative to acute phase infection (reference value: […]%); type: functional
[2] = target: T1, Superoxide dismutase [Cu-Zn] (Homo sapiens, UniProt P00441); test: Inhibition of human erythrocyte CuZn-SOD by NBT dye based spectrophotometry
Procedure, shortened: (§1)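 Fe-SOD source: Arequipa epimastigote homogenate (STE buffer pH 7.8, sonication, centrifugation, supernatant; protein by Bradford); CuZn-SOD was commercial human erythrocyte enzyme. Activity was measured as NBT reduction by superoxide in 50 mM potassium phosphate pH 7.8, with compounds at 5 concentrations (1–100 µM). A560 was read before and after 10 min under lamp light with stirring. Three rate determinations; Newman–Keuls test.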

[3] = target: T1, Superoxide dismutase [Cu-Zn]; test: Inhibition of human erythrocyte CuZn-SOD at 50 uM by NBT dye based spectrophotometry; procedure, shortened: as §1
[4] = tested on: Trypanosoma cruzi; test: Antitrypanosomal activity against Trypanosoma cruzi Arequipa trypomastigotes infected in BALB/c mouse assessed as reduction in parasitemia level in adipose tissue measured during acute phase (days 0 to 40 post infection) at 100 mg/kg, po dosed on alternating days (7 to 15 days post infection) by PCR analysis; type: functional, organism-based
[5] = tested on: Trypanosoma cruzi; test: Antitrypanosomal activity against Trypanosoma cruzi Arequipa trypomastigotes infected in BALB/c mouse assessed as reduction in mouse mortality measured during acute phase (days 0 to 40 post infection) at 50 to 100 mg/kg, po dosed on alternating days (7 to 15 days post infection); type: functional, organism-based; conditions: dose 50-100 mg/kg
[6] = tested on: Trypanosoma cruzi; test: Antitrypanosomal activity against Trypanosoma cruzi Arequipa trypomastigotes infected in BALB/c mouse assessed as reduction in parasitemia level in heart measured during acute phase (days 0 to 40 post infection) at 50 to 100 mg/kg, po dosed on alternating days (7 to 15 days post infection) by PCR analysis; type: functional, organism-based; conditions: dose 50-100 mg/kg
[7] = tested on: Trypanosoma cruzi; test: Antitrypanosomal activity against Trypanosoma cruzi Arequipa epimastigote forms incubated for 72 hrs by hemocytometry; type: functional, organism-based
Procedure, shortened: (§2)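 Epimastigotes grown in MTL medium with 10% inactivated FBS at 28 °C. Compounds were dissolved in DMSO (0.01% v/v) and added at 0.1–100 µM for 72 h. Parasites were counted in a Neubauer chamber. IC50 (50% growth inhibition) was derived by linear regression of Kc values. Values are averages of four determinations.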

[8] = tested on: Trypanosoma cruzi; test: Antitrypanosomal activity against Trypanosoma cruzi Arequipa trypomastigotes infected in BALB/c mouse assessed as reduction in parasitemia level in brain measured during acute phase (days 0 to 40 post infection) at 100 mg/kg, po dosed on alternating days (7 to 15 days post infection) by PCR analysis; type: functional, organism-based
[9] = tested on: Trypanosoma cruzi; test: Antitrypanosomal activity against Trypanosoma cruzi SN3 epimastigote forms incubated for 72 hrs by hemocytometry; type: functional, organism-based; conditions: SN3, 72 h; procedure, shortened: as §2
[10] = tested on: Trypanosoma cruzi; test: Antitrypanosomal activity against Trypanosoma cruzi Arequipa trypomastigotes infected in BALB/c mouse assessed as reduction in parasitemia level in lung measured during acute phase (days 0 to 40 post infection) at 100 mg/kg, po dosed on alternating days (7 to 15 days post infection) by PCR analysis; type: functional, organism-based
[11] = tested on: Trypanosoma cruzi; test: Antitrypanosomal activity against Trypanosoma cruzi Arequipa trypomastigotes infected in BALB/c mouse assessed as reduction in parasitemia level in heart measured during acute phase (days 0 to 40 post infection) at 100 mg/kg, po dosed on alternating days (7 to 15 days post infection) by PCR analysis; type: functional, organism-based
[12] = tested on: Trypanosoma cruzi; test: Antitrypanosomal activity against Trypanosoma cruzi SN3 amastigote forms infected in African green monkey Vero cells incubated for 72 hrs by Giemsa staining based micrscopy; type: functional, organism-based
Procedure, shortened: (§3)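 Vero cells (RPMI, 10% inactivated FBS, 37 °C, 5% CO2) were seeded at 1×10^4/well on coverslips and cultured 2 days. They were infected 24 h with metacyclic forms at 10:1. After washing off free parasites, drugs were added at 0.1–100 µM for 72 h. Slides were methanol-fixed and Giemsa-stained; amastigotes were counted in 200 host cells versus untreated. IC50 was calculated.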

[13] = tested on: Trypanosoma cruzi; test: Antitrypanosomal activity against Trypanosoma cruzi Tulahuen epimastigote forms incubated for 72 hrs by hemocytometry; type: functional, organism-based; procedure, shortened: as §2
[14] = tested on: Trypanosoma cruzi; test: Antitrypanosomal activity against Trypanosoma cruzi Arequipa trypomastigotes infected in BALB/c mouse assessed as reduction in parasitemia level in bone marrow measured during acute phase (days 0 to 40 post infection) at 100 mg/kg, po dosed on alternating days (7 to 15 days post infection) by PCR analysis; type: functional, organism-based
[15] = tested on: Trypanosoma cruzi; test: Antitrypanosomal activity against Trypanosoma cruzi SN3 trypomastigote froms infected in mouse blood incubated for 24 hrs by Neubauer chamber based assay; type: functional, organism-based
Procedure, shortened: (§4)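 Mouse blood taken at peak parasitemia (day 7) was diluted with uninfected blood to 4×10^6 trypomastigotes/mL, then 1:2 in RPMI 1640. Drugs from DMSO stocks were added at 1, 10, 25, 50 and 100 µM and incubated 24 h at 4–8 °C. Parasites were counted in a Neubauer chamber in triplicate. IC50 was calculated versus control.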

[16] = tested on: Trypanosoma cruzi; test: Antitrypanosomal activity against Trypanosoma cruzi Arequipa trypomastigotes infected in BALB/c mouse assessed as reduction in parasitemia level in esophagus measured during acute phase (days 0 to 40 post infection) at 100 mg/kg, po dosed on alternating days (7 to 15 days post infection) by PCR analysis; type: functional, organism-based
[17] = tested on: Vero; test: Cytotoxicity in African green monkey Vero cells incubated for 72 hrs; type: cell-based; conditions: Chlorocebus sabaeus
[18] = tested on: Trypanosoma cruzi; test: Antitrypanosomal activity against Trypanosoma cruzi Tulahuen amastigote forms infected in African green monkey Vero cells incubated for 72 hrs by Giemsa staining based micrscopy; type: functional, organism-based; procedure, shortened: as §3
[19] = tested on: Trypanosoma cruzi; test: Antitrypanosomal activity against Trypanosoma cruzi Arequipa trypomastigotes infected in BALB/c mouse assessed as reduction in parasitemia level in muscle measured during acute phase (days 0 to 40 post infection) at 100 mg/kg, po dosed on alternating days (7 to 15 days post infection) by PCR analysis; type: functional, organism-based
[20] = tested on: Trypanosoma cruzi; test: Antitrypanosomal activity against Trypanosoma cruzi Arequipa trypomastigotes infected in BALB/c mouse assessed as reduction in splenomegaly by measuring weight percent of spleens […] at 50 mg/kg, po dosed on alternating days (7 to 15 days post infection) by PCR analysis (reference value: 1.603%); type: functional; design: scale not given: the % may be the effect or the level left
[21] = tested on: Trypanosoma cruzi; test: Antitrypanosomal activity against Trypanosoma cruzi infected in African green monkey Vero cells assessed as reduction in number of amastigotes per infected cell measured up to 10 days by Giemsa staining based hemocytometry; type: functional; conditions: time day <=10
Procedure, shortened: (§5)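 Vero cells infected with metacyclic forms (10:1) were exposed to one concentration per compound immediately after infection for 12 h at 37 °C, 5% CO2. After washing, cultures were kept 10 days with fresh medium every 48 h. Every 48 h, % infected cells and amastigotes per infected cell (200 Giemsa-stained cells) and medium trypomastigotes (Neubauer) were scored. Means of three experiments.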

[22] = tested on: Trypanosoma cruzi; test: Antitrypanosomal activity against Trypanosoma cruzi Arequipa amastigote forms infected in African green monkey Vero cells incubated for 72 hrs by Giemsa staining based micrscopy; type: functional, organism-based; procedure, shortened: as §3
[23] = tested on: Trypanosoma cruzi; test: Inhibition of Trypanosoma cruzi Arequipa Fe-SOD at 50 uM by NBT dye based spectrophotometry; procedure, shortened: as §1
[24] = tested on: Trypanosoma cruzi; test: Antitrypanosomal activity against Trypanosoma cruzi Arequipa trypomastigotes infected in BALB/c mouse assessed as reduction in parasitemia level in stomach measured during acute phase (days 0 to 40 post infection) at 100 mg/kg, po dosed on alternating days (7 to 15 days post infection) by PCR analysis; type: functional, organism-based
[25] = tested on: Trypanosoma cruzi; test: Antitrypanosomal activity against Trypanosoma cruzi Arequipa trypomastigotes infected in BALB/c mouse assessed as reduction in parasitemia measured during acute phase (days 0 to 40 post infection) at 50 to 100 mg/kg, po dosed on alternating days (7 to 15 days post infection); type: functional, organism-based; conditions: dose 50-100 mg/kg
Procedure, shortened: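 Female BALB/c mice (8–10 weeks, 25–30 g; groups of six) were infected i.p. with 5×10^5 Arequipa blood trypomastigotes. Dosing was oral, 50 or 100 mg/kg/day, on 5 alternating days (days 7–15 pi), alongside untreated and reference-drug groups. Parasitemia was counted in 5 µL mandibular-vein blood by Neubauer chamber through day 40 pi. Data are means ± SD of six mice.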

[26] = Inhibition of Trypanosoma cruzi Arequipa Fe-SOD by NBT dye based spectrophotometry; procedure, shortened: as §1
[27] = tested on: Trypanosoma cruzi; test: Antitrypanosomal activity against Trypanosoma cruzi infected in African green monkey Vero cells assessed as reduction in infection rate measured up to 10 days by Giemsa staining based hemocytometry; type: functional; conditions: time day <=10; procedure, shortened: as §5
[28] = tested on: Trypanosoma cruzi; test: Antitrypanosomal activity against Trypanosoma cruzi infected in African green monkey Vero cells assessed as reduction in number of trypomastigotes measured up to 10 days by Giemsa staining based hemocytometry; type: functional; conditions: time day <=10; procedure, shortened: as §5
[29] = tested on: Trypanosoma cruzi; test: Antitrypanosomal activity against Trypanosoma cruzi Tulahuen trypomastigote froms infected in mouse blood incubated for 24 hrs by Neubauer chamber based assay; type: functional, organism-based; procedure, shortened: as §4
[30] = tested on: Trypanosoma cruzi; test: Antitrypanosomal activity against Trypanosoma cruzi Arequipa trypomastigote froms infected in mouse blood incubated for 24 hrs by Neubauer chamber based assay; type: functional, organism-based; procedure, shortened: as §4
[31] = tested on: Trypanosoma cruzi; test: Antitrypanosomal activity against Trypanosoma cruzi Arequipa trypomastigotes infected in BALB/c mouse assessed as reduction in splenomegaly by measuring weight percent of spleens […] at 100 mg/kg, po dosed on alternating days (7 to 15 days post infection) by PCR analysis (reference value: 1.603%); type: functional
[32] = Selectivity index, ratio of IC50 for cytotoxicity in African green monkey Vero cells to IC50 for antitrypanosomal activity against Trypanosoma cruzi […] epimastigote forms
[33] = Selectivity index, ratio of IC50 for cytotoxicity in African green monkey Vero cells to IC50 for antitrypanosomal activity against Trypanosoma cruzi […] amastigote forms; type: toxicity, cell-based; conditions: read-out: Ratio IC50
[34] = tested on: Trypanosoma cruzi; test: Inhibition of Trypanosoma cruzi Arequipa Fe-SOD at <50 uM by NBT dye based spectrophotometry; conditions: dose microM <50; procedure, shortened: as §1
[35] = target: T1, Superoxide dismutase [Cu-Zn]; test: Inhibition of human erythrocyte CuZn-SOD at 100 uM by NBT dye based spectrophotometry; procedure, shortened: as §1

T1 sequence (P00441 whole entry): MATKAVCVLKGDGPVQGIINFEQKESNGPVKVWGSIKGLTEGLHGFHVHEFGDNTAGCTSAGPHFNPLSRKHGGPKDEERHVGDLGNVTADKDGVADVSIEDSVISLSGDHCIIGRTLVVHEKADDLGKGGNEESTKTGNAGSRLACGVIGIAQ

Row | SMILES | Activity [1] [%] | Activity [4] | Activity [5] | Activity [6] | IC50 [7] [µM] | Activity [8] | IC50 [9] [µM] | Activity [10] | Activity [11] | IC50 [12] [µM] | IC50 [13] [µM] | Activity [14] | IC50 [15] [µM] | Activity [16] | IC50 [17] [mM] | IC50 [18] [µM] | Activity [19] | IC50 [22] [µM] | IC50 [29] [nM] | IC50 [30] [µM] | also measured
1 | O=C(CCN1CCN(c2ccc([N+](=O)[O-])cc2)CC1)c1csc2ccccc12 | 0 | Active | Active | Active | 77.7 | Active | 41.4 | Active | Active | 20.7 | 35.5 | Active | 18.6 | Active | 1.71 | 19.8 | Active | 11.7 | 500 | 35.9 | IC50 [2]: 46.6 µM; inhibition [3]: 100%; Activity [20]: 1.174%; inhibition (INH) [21]: 45%; inhibition [23]: 100%; Activity [24]: Active; Activity [25]: Active; IC50 [26]: 7.8 µM; inhibition (INH) [27]: 59%; inhibition (INH) [28]: 59%; Spleen weight percent [31]: 0.729%
2 | O=C(CCN1CCN(c2cccc(C(F)(F)F)c2)CC1)c1ccsc1 | – | – | – | – | 28 | – | 12.8 | – | – | 5.7 | 28 | – | 4.6 | – | 0.0048 | 20.2 | – | 18.6 | 22300 | 26.8 | selectivity ratio [32]: 1; selectivity ratio [33]: 1
3 | O=C(CCN1CCN(c2ccc([N+](=O)[O-])cc2C(F)(F)F)CC1)c1csc2ccccc12 | 0 | Active | Active | Active | 26 | Active | 179 | Active | Active | 72.9 | 50.3 | Active | 33 | Active | 2.85 | 22.8 | Active | 10.8 | 2500 | 20.3 | inhibition [34]: 100%; Activity [20]: 1.171%; inhibition (INH) [21]: 74%; Activity [24]: Active; Activity [25]: Active; IC50 [26]: 71.1 µM; inhibition (INH) [27]: 76%; inhibition (INH) [28]: 64%; inhibition [35]: inactive; Spleen weight percent [31]: 0.892%

Source: ChEMBL document CHEMBL4680103, “In Vitro and in Vivo Anti-Trypanosoma cruzi Activity of New Arylamine Mannich Base-Type Derivatives” (J Med Chem, 2016)
